Test results: ChEMBL document CHEMBL2203173 (J Med Chem, 2012)

Tests used:
Mus musculus [1] = assay: Toxicity in BALB/c nu/nu mouse xenografted with human DMS53 cells assessed as change in hemoglobin level at 4 mg/kg, iv administered for 5 days a week measured after 21 days; format: organism-based, DMS-53; parameters: dose 4 mg/kg, route intravenous; conditions: in vivo, 504 h
How it was run: (§1)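 DMS-53 xenografts in nude mice; dosing started at 100 mm3 tumor volume. Agents given iv via tail vein, 5 days/week for 21 days, vehicle 30% propylene glycol/saline, vehicle-treated controls. Mice sacrificed day 21. Body and organ weights and hematological indices recorded. Spleen, kidney, liver, heart, lungs and brain were stained with H&E, Perls' and Gomori Trichrome and read by an independent veterinary pathologist.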

Mus musculus [2] = assay: Toxicity in BALB/c nu/nu mouse xenografted with human DMS53 cells assessed as hepatocellular necrosis at 8 mg/kg, iv administered for 5 days a week measured after 21 days by hematoxylin and eosin staining method; format: organism-based, DMS-53; parameters: dose 8 mg/kg, route intravenous; conditions: in vivo, 504 h
How it was run: (§2)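 Nude mice with DMS-53 xenografts dosed by tail-vein iv injection in 30% propylene glycol/saline, starting at 100 mm3 tumour volume, 5 days/week for 21 days. Spleen, kidney, liver, heart, lungs and brain were stained with H&E, Perls' (Fe loading) and Gomori Trichrome (fibrosis) by standard methods, and an independent veterinary pathologist examined them.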

Mus musculus [3] = assay: Toxicity in BALB/c nu/nu mouse xenografted with human DMS53 cells assessed as change in lungs histology at 4 mg/kg, iv administered for 5 days a week measured after 21 days by hematoxylin and eosin staining method; format: organism-based, DMS-53; parameters: dose 4 mg/kg, route intravenous; conditions: in vivo, 504 h; how it was run: as §1
Mus musculus [4] = assay: Toxicity in BALB/c nu/nu mouse xenografted with human DMS53 cells assessed as change in RBC count at 20 mg/kg, po administered for 3 times a week measured after 20 days; format: organism-based, DMS-53; parameters: dose 20 mg/kg, route oral; conditions: in vivo, 480 h
Mus musculus [5] = assay: Toxicity in BALB/c nu/nu mouse xenografted with human DMS53 cells assessed as change in reticulocyte count at 4 mg/kg, iv administered for 5 days a week measured after 21 days; format: organism-based, DMS-53; parameters: dose 4 mg/kg, route intravenous; conditions: in vivo, 504 h
How it was run: (§3)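 Nude mice carrying DMS-53 xenografts (treatment from 100 mm3) received iv tail-vein doses in 30% propylene glycol/saline, 5 days/week for 21 days. Hematological indices (RBC, hemoglobin, hematocrit, reticulocytes, WBC, platelets) were then compared with vehicle controls.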

Mus musculus [6] = assay: Toxicity in BALB/c nu/nu mouse xenografted with human DMS53 cells assessed as change in RBC count at 8 mg/kg, iv administered for 5 days a week measured after 21 days; format: organism-based, DMS-53; parameters: dose 8 mg/kg, route intravenous; conditions: in vivo, 504 h
Mus musculus [7] = assay: Cardiotoxicity in BALB/c nu/nu mouse xenografted with human DMS53 cells at 8 mg/kg, iv administered for 5 days a week measured after 21 days; format: toxicity, organism-based, DMS-53; parameters: dose 8 mg/kg, route intravenous; conditions: in vivo, 504 h
How it was run: (§4)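 DMS-53 xenograft nude mice given agents iv by tail vein 5 days/week in 30% propylene glycol/saline for 21 days. At sacrifice, heart sections were stained with Gomori Trichrome to detect fibrosis. Spleen, kidney, liver, heart, lungs and brain were also stained with H&E and Perls' and examined by an independent veterinary pathologist.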

Mus musculus [8] = assay: Cardiotoxicity in BALB/c nu/nu mouse xenografted with human DMS53 cells at 4 mg/kg, iv administered for 5 days a week measured after 21 days; format: toxicity, organism-based, DMS-53; parameters: dose 4 mg/kg, route intravenous; conditions: in vivo, 504 h; how it was run: as §4
Mus musculus [9] = assay: Toxicity in BALB/c nu/nu mouse xenografted with human DMS53 cells assessed as change in brain histology at 4 mg/kg, iv administered for 5 days a week measured after 21 days by hematoxylin and eosin staining method; format: organism-based, DMS-53; parameters: dose 4 mg/kg, route intravenous; conditions: in vivo, 504 h; how it was run: as §1
Mus musculus [10] = assay: Toxicity in BALB/c nu/nu mouse xenografted with human DMS53 cells assessed as change in platelet count at 3 mg/kg, iv administered for 5 days a week measured after 21 days; format: organism-based, DMS-53; parameters: dose 3 mg/kg, route intravenous; conditions: in vivo, 504 h; how it was run: as §3
Mus musculus [11] = assay: Toxicity in BALB/c nu/nu mouse xenografted with human DMS53 cells assessed as change in spleen weight at 7.5 mg/kg, po administered for 3 times a week measured after 20 days; format: organism-based, DMS-53; parameters: dose 7.5 mg/kg, route oral; conditions: in vivo, 480 h
How it was run: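 DMS-53 xenograft nude mice were gavaged 3 times/week in 30% propylene glycol/saline vehicle for 20 days and then sacrificed. Organ weights and histology of spleen, kidney, liver, heart, lungs and brain were compared with vehicle controls. n = 6-11 mice/condition.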

Mus musculus [12] = assay: Toxicity in BALB/c nu/nu mouse xenografted with human DMS53 cells assessed as hepatocellular fibrosis at 3 mg/kg, iv administered for 5 days a week measured after 21 days by hematoxylin and eosin staining method; format: organism-based, DMS-53; parameters: dose 3 mg/kg, route intravenous; conditions: in vivo, 504 h; how it was run: as §2
Mus musculus [13] = assay: Toxicity in BALB/c nu/nu mouse xenografted with human DMS53 cells assessed as body weight change at 10 mg/kg, po administered for 3 times a week measured after 20 days; conditions: in vivo, 480 h
Mus musculus [14] = assay: Toxicity in BALB/c nu/nu mouse xenografted with human DMS53 cells assessed as change in hematopoetic cells in splenic red pulp at 3 mg/kg, iv administered for 5 days a week measured after 21 days by hematoxylin and eosin staining method; format: organism-based, DMS-53; parameters: dose 3 mg/kg, route intravenous; conditions: in vivo, 504 h; how it was run: as §1
Mus musculus [15] = assay: Toxicity in BALB/c nu/nu mouse xenografted with human DMS53 cells assessed as change in brain histology at 6 mg/kg, iv administered for 5 days a week measured after 21 days by hematoxylin and eosin staining method; format: organism-based, DMS-53; parameters: dose 6 mg/kg, route intravenous; conditions: in vivo, 504 h; how it was run: as §1
Mus musculus [16] = assay: Toxicity in BALB/c nu/nu mouse xenografted with human DMS53 cells assessed as change in organ weight at 3 mg/kg, iv administered for 5 days a week measured after 21 days; format: organism-based, DMS-53; parameters: dose 3 mg/kg, route intravenous; conditions: in vivo, 504 h
How it was run: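 DMS-53 xenograft-bearing nude mice, treatment started at 100 mm3 tumour volume: iv tail-vein dosing in 30% propylene glycol/saline, 5 days/week for 21 days. Organs were weighed at sacrifice and compared with vehicle-control mice.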

Mus musculus [17] = assay: Toxicity in BALB/c nu/nu mouse xenografted with human DMS53 cells assessed as change in hemoglobin level at 6 mg/kg, iv administered for 5 days a week measured after 21 days; format: organism-based, DMS-53; parameters: dose 6 mg/kg, route intravenous; conditions: in vivo, 504 h; how it was run: as §1
Mus musculus [18] = assay: Toxicity in BALB/c nu/nu mouse xenografted with human DMS53 cells assessed as body weight change at 20 mg/kg, po administered for 3 times a week measured after 20 days; format: organism-based, DMS-53; parameters: dose 20 mg/kg, route oral; conditions: in vivo, 480 h
How it was run: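 DMS-53 xenograft nude mice dosed by oral gavage 3 times/week in 30% propylene glycol/saline, with vehicle controls. Average body weight recorded during 20 days of treatment. n = 6–11 mice/condition, mean ± SD.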

Mus musculus [19] = assay: Toxicity in BALB/c nu/nu mouse xenografted with human DMS53 cells assessed as change in body weight at 3 mg/kg, iv administered for 5 days a week measured after 21 days; format: organism-based, DMS-53; parameters: dose 3 mg/kg, route intravenous; conditions: in vivo, 504 h; how it was run: as §1
Mus musculus [20] = assay: Toxicity in BALB/c nu/nu mouse xenografted with human DMS53 cells assessed as change in reticulocyte count at 3 mg/kg, iv administered for 5 days a week measured after 21 days; format: organism-based, DMS-53; parameters: dose 3 mg/kg, route intravenous; conditions: in vivo, 504 h; how it was run: as §3
Mus musculus [21] = assay: Toxicity in BALB/c nu/nu mouse xenografted with human DMS53 cells assessed as change in RBC count at 7.5 mg/kg, po administered for 3 times a week measured after 20 days; format: organism-based, DMS-53; parameters: dose 7.5 mg/kg, route oral; conditions: in vivo, 480 h
Mus musculus [22] = assay: Toxicity in BALB/c nu/nu mouse xenografted with human DMS53 cells assessed as change in hemoglobin level at 7.5 mg/kg, po administered for 3 times a week measured after 20 days; format: organism-based, DMS-53; parameters: dose 7.5 mg/kg, route oral; conditions: in vivo, 480 h
How it was run: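 Nude mice bearing DMS-53 xenografts gavaged 3 times/week for 20 days, vehicle 30% propylene glycol/saline, vehicle controls, n = 6-11 mice/condition. Sacrifice on day 20. Organ weights and hematological indices recorded. Spleen, kidney, liver, heart, lungs and brain examined histologically, hearts stained with Gomori Trichrome for fibrosis.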

Mus musculus [23] = assay: Toxicity in BALB/c nu/nu mouse xenografted with human DMS53 cells assessed as change in lungs histology at 3 mg/kg, iv administered for 5 days a week measured after 21 days by hematoxylin and eosin staining method; format: organism-based, DMS-53; parameters: dose 3 mg/kg, route intravenous; conditions: in vivo, 504 h; how it was run: as §1

Question: How did the Activity (Mus musculus [1]) turn out when CN(C(=S)NN=C(c1ccccn1)c1ccccn1)C1CCCCC1.Cl was run?
Answer: Non-toxic

Question: And the Activity (Mus musculus [2])?
Answer: Non-toxic

Question: And the Activity (Mus musculus [3])?
Answer: Non-toxic

Question: And the Activity (Mus musculus [4])?
Answer: Non-toxic

Question: What about the Activity (Mus musculus [5]) of the same compound?
Answer: Non-toxic

Question: And the Activity (Mus musculus [6])?
Answer: Toxic

Question: And the Activity (Mus musculus [7])?
Answer: Non-toxic

Question: And the Activity (Mus musculus [8])?
Answer: Non-toxic

Question: What about the Activity (Mus musculus [9]) of the same compound?
Answer: Non-toxic

Question: How did the Activity (Mus musculus [10]) turn out when CCN(C)C(=S)NN=C(c1ccccn1)c1ccccn1.Cl was run?
Answer: Toxic

Question: What about the Activity (Mus musculus [11]) of the same compound?
Answer: Toxic

Question: What about the Activity (Mus musculus [12]) of the same compound?
Answer: Non-toxic

Question: And the Activity (Mus musculus [13])?
Answer: Non-toxic

Question: And the Activity (Mus musculus [14])?
Answer: Non-toxic

Question: And the Activity (Mus musculus [15])?
Answer: Non-toxic

Question: What about the Activity (Mus musculus [16]) of the same compound?
Answer: Toxic

Question: And the Activity (Mus musculus [17])?
Answer: Non-toxic

Question: What about the Activity (Mus musculus [18]) of the same compound?
Answer: Non-toxic

Question: What about the Activity (Mus musculus [19]) of the same compound?
Answer: Non-toxic

Question: And the Activity (Mus musculus [20])?
Answer: Non-toxic

Question: What about the Activity (Mus musculus [21]) of the same compound?
Answer: Non-toxic

Question: And the Activity (Mus musculus [22])?
Answer: Toxic

Question: And the Activity (Mus musculus [23])?
Answer: Non-toxic
